Test system: MS2 coat protein
Assay: apparent Kd, MS2 coat protein; higher = weaker binding; RNA-MaP array; FMN 200 µM where present
Summary of the method: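 Designs were transcribed by stalled E. coli RNA polymerase on Illumina sequencing-chip clusters. They were titrated with SNAP-549-labelled MS2 coat protein from 0.7 or 1.5 nM, doubling to 3 µM, without and then with constant ligand. Buffer: 100 mM Tris-HCl pH 7.5, 80 mM KCl, 4 mM MgCl2, BSA, DTT, yeast tRNA, Tween-20. Green signal was normalised to red-channel RNA signal and control-cluster median Fmax. Apparent Kd is the median of filtered per-cluster binding-curve fits.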

[1] = designed as: OFF switch for flavin mononucleotide, no ligand
[2] = ligand present: flavin mononucleotide, designed as: OFF switch for flavin mononucleotide
[3] = designed as: ON switch for flavin mononucleotide, no ligand
[4] = ligand present: flavin mononucleotide, designed as: ON switch for flavin mononucleotide

| Sequence | apparent Kd [1] [nM] | apparent Kd [2] [nM] | apparent Kd [3] [nM] | apparent Kd [4] [nM] |
| --- | --- | --- | --- | --- |
| AAUUAUUUUUGAGGAUAUGGUAGUGAAACACUACCAGAAGGCGGAAUAAACAUGAGGAUCACCCAUGUGAGCCUGAUGCUUAUG | 22 | 42.6 |  |  |
| CUGAUGUGAGGAUAUGUGAUCUGCCUUCUAUGUAGAUGAUCACAGAAGGCACAUGAGGAUCACCCAUGUAGAUC | 85.9 | 94.3 |  |  |
| AAAUCAGUAGGAUAUACGAUUUUAUGCUAGAUAGAGGAGCCACAUGAGGAUCACCCAUGUAGAAGGACUAGAUA | 17.1 | 19.9 |  |  |
| CUCUUGUAAGGAUAUGACUACAUAAAAAAAAAAAAAUGUAGUCAGAAGGUACAUGAGGAUCACCCAUGUACUAA | 20.9 | 22.1 |  |  |
| UGUUGUAUUACAGGAUAUCUAUUAAUUUUAUUUAGAGAAGGGUAUUCACAUGAGGAUCACCCAUGUAUAUACGAGGAAGUUGUG |  |  | 53.7 | 57.1 |
| GGUUAUAUAACAUGAGGAUCACCCAUGUGAGUGGUCCGAAUAUAGGAUAUCCACACGAGAAGUGUGGAGAAGGAUAAUUUAUUA | 40.7 | 206 |  |  |
| ACAAGAUCAGGAUAUACAUGAGGAUCACCCAUGUAUAUCAAAAAGGGACUUUCUUAAUGUAGAAGGGAUCAUGU | 14 | 12.7 |  |  |
| CUAUUGCUAACAGGAUAUAUGAGUCCUACAUGAGGAUCACCCAUGUAGGUGAUCAGCCGUGAUUAGUAGAAGGGUUAGCAAUAG |  |  | 12.2 | 6.91 |
| AGUAAGAUGCAGAAGGUGUCAGCGAGAGCUACGACAUGAGGAUCACCCAUGUACUAGAUAGAGUACAAGGAUAUGCAUCUUACA |  |  | 729 | 35.1 |
| GUAGCUAUCGGAGGAUAUUCAUACCGGAAACGGACAUGAGGAUCACCCAUGUGGCGAAAGCCUUGGGAGAAGGCCGAUAGCUAC |  |  | 601 | 20.8 |
| UUAAAUCAUGUAGGAUAUGCAUGGCGAAGCUACGCAGAAGGACAUGAGGAUCACCCAUGUUAUAGCUAGCCAGUUCGCUGGCAA | 23.6 | 164 |  |  |
| GGAUCUUGGGUCAGGAUAUGCUGAUAGUUAUGUCAGCAGAAGGGACAUGAGGAUCACCCAUGUGCUUGGUUUUG | 12.9 | 39.6 |  |  |
| UGUGCGUCAGGAUAUUCUACUUAUUACAUGAGGAUCACCCAUGUGUAUGUACAAGGGUGUGAAGAAGGGACUUGUC | 935 | 305 |  |  |
| UUGGACGUCGUAGGAUAUGUAGGAUAUUCCUACAUGAGGAUCACCCAUGUUGACAUGGAAGAAAGACAGAAGGACGAUGUCCAU |  |  | 325 | 8.48 |
| GCGUAAUAGGUGUAGCUAGUCGUACAAGAAGGGUGGAGAACAUGAGGAUCACCCAUGUGGUCUAUACAGGAUAUUGUUAUACGC |  |  | 176 | 30.5 |
| UGCAUGUAUGAGAAGGCUAAUUUGGACAUUAUUUAUGAUGAUGUUUAGGUUAGAGGAUAUUGGGACAUGAGGAUCACCCAUGUA | 21.5 | 18 |  |  |
| UUUUUACGAGGAUAUCGUUUUUUUCACAUGAGGAUCACCCAUGUUGUUUAUGUUUCGUUGCGAGAAGGCGUUUGUU | 27.3 | 21.3 |  |  |
| AACCUGCGUGGAGGAUAUGAGUGGUUGGACGCAUCAGAAGGCCAGCAGCCACAUGAGGAUCACCCAUGUACAGACACAUGUUUC |  |  | 245 | 95.1 |
| AUUUUAUAAUAGAAGGAAGACUUCAUGAGGAUCACCCAUGUGUUGGUACUUAGGAUAUGUAAUAACAUGAGGAUCACCCAUGUC |  |  | 25.6 | 26.1 |
| UGUGUGAGACAGGAUAUGCCGGUUGUGUUACUGGUAGAAGGGUCUACAUGAGGAUCACCCAUGUGGCCGGCCGG | 152 | 154 |  |  |
| UGAUAGGACAGAGGAUAUACAGAUAGGAUCUACUAUCAAACAGUCCUAACAUGAGGAUCACCCAUGUAGAAGGCUGUCCUAUCU | 20.9 | 79.2 |  |  |
| CGAAACUACGAGAAGGACAUGUGGUCCUUCAGUUACAUGAGGAUCACCCAUGUAGGAUAUCGUAGUUUCAGGAUCGUGAGAUCG | 45 | 19.4 |  |  |
| UGAUAACAUGUAGGAUAUGCAGCAUUGACCACUGCAGAAGGACAUGAGGAUCACCCAUGUAGUUGUACUAUGGGAUCACGCAAU | 419 | 194 |  |  |
| AGAAUGGGCGAGAAGGGAGUACAUGAGGAUCACCCAUGUGGUUCAUGGUGCUCAGGAUAUCGAUAGACCAAGGAGCGUCUUUGG | 20.1 | 140 |  |  |
| AGCUGUGGCCGAGGAUAUCUGACUUCAAUAACCGAAAUAUAAUCGGACAUGAGGAUCACCCAUGUAGAGAAGGCGGUCUCAGCA | 17.1 | 24.9 |  |  |
| GGCGGUGACAUAGGAUAUCUUCUAAUGCACAUGAGGAUCACCCAUGUCGCUACGCACGGGUUUGAAGAGAAGGGUGUUCGUGCC |  |  | 346 | 286 |
| UAAUUGUGAGGAUAUUCGUUUUACACGGAGACGUGUAGAACGGAGAAGGCACAUGAGGAUCACCCAUGUUCCUU | 18 | 100 |  |  |
| GGAUUACAUGAGGAUCACCCAUGUGAGGAUAUCGAUGUCCUGUCUUUAGUGCGGGACUCGAGAAGGCACUUGGA | 48 | 159 |  |  |

| Sequence | apparent Kd [1] [nM] | apparent Kd [2] [nM] | apparent Kd [3] [nM] | apparent Kd [4] [nM] |
| --- | --- | --- | --- | --- |
| GGUACUCAAAGAGUACCAAUACGAACAUGAGGAUCACCCAUGUAGGAUAUGCUACUCAAAGAGUAGCAGAAGGACAUGUGAAAU | 71.5 | 380 |  |  |
| AAUCGCGGUCGAAAGCGGUUGCAUGAGGAUAUCCUGAGACAUGAGGAUCACCCAUGUAGACUGCAGGAGAAGGCAUGGAAAGAA |  |  | 244 | 21.1 |
| UGUUGUAUUACAGGAUAUCUAGUAUUUUCAUUUAGAGAAGGGUAUUCACAUGAGGAUCACCCAUGUAUAUACGAGGAAGUUGUG |  |  | 43.7 | 45.4 |
| GGACCGCUUAGAAUUAGCGGCCGGCAGGAUAUGACAUGAGGAUCACCCAUGUGAACUCCAUUGGGUCAGAAGGGCCACGACACA | 23.9 | 86.4 |  |  |
| GUGGUCAGACAUGAGGAUCACCCAUGUGGAAUAAAUAAGGAGAAGGAUAUCUAAUAUAGGAUAUAAGAGAAGGUUUGGUUGGUG |  |  | 74 | 68 |
| GGUGACCUUGUAAGGAUAUCGAAUUUAGAUGAGCACGAGAAGGUACAUGAGGAUCACCCAUGUCUGCGGUAACU | 50.8 | 102 |  |  |
| UUGAGGUGCAAGAAGGAUCACAUGAGGAUCACCCAUGUCAUGUGAAGUCUCGAGAUUUUAUAUGGAUAGGAUAUUGCACCGAAC |  |  | 263 | 41.2 |
| GUGGUGCAUAUACGUGGAUGUACAUGAGGAUCACCCAUGUAAGAGGAUAUGCGGAUACUAGCUCAGUAGAAGGCUUACAAAUGA | 9.74 | 9.15 |  |  |
| AAAAAACAUGAGGAUCACCCAUGUGAGGAUAUCUGUAUCCAAAAGGAAGUGUAGGAUCGGAGAAGGCACUAGGA | 53.9 | 83.2 |  |  |
| AGAUACAACCAGAAGGACAUGAGGAUCACCCAUGUAGGAUAUGGGUUACACGUUCCUGUGAAUUGUAACGACGCUACGAAGAGU |  |  | 113 | 12.3 |
| AAAAAACAUGAGGAUCACCCAUGUCAGGAUAUCGAAAAAAAAAAAAAAAAAAAAAAAACGAGAAGGGACAAAAA | 99.3 | 104 |  |  |
| AAUGGGCAGCAGAAGGCAUGUCAAUGGACAUGAGGAUCACCCAUGUAGUAUAGCCGAAAGGCACAUGAGGAUAUGCUGCCCUAA |  |  | 47.2 | 6.74 |
| UAAAAGACUAGCAAAUAGACCUUCACAUGAGGAUCACCCAUGUAGGAUAUGAGCAGAAAAUCUGCUCAGAAGGACAUGCUAGUC | 3.38 | 3.6 |  |  |
| GUGCUUGUCGGAGGAUAUGGUUACAUGAGGAUCACCCAUGUUAUGCUUGGUUACUUGUUUAGUUUCCAGAAGGUCGAUUGGUUG | 69.6 | 132 |  |  |
| UGGUACUAGGGAGGAUAUGGGAAGAUACAUGAGGAUCACCCAUGUUUAAGAAUGCAGAGAGGCAACUAGAAGGCCCUAGUACCU |  |  | 324 | 18.7 |
| UCCCUAGAAGUAAGGAUAUGUCGAUGGCCAAUUCGAUAGAAGGUACAUGAGGAUCACCCAUGUGACCUACUGGG | 15.7 | 23.7 |  |  |
| UUUGUUUUGCAAGGAUAUGUUUAAUUUUAGUUUCCUUACACAUGAGGAUCACCCAUGUUAUACUUACAGAAGGUGCGUAAUUUU | 126 | 94 |  |  |
| AUUAUUAAGGUAGGAUAUAGUAAAAUAAUUUAAUUAGAAGGAUCUCACAUGAGGAUCACCCAUGUAAGAGGAUCACCCAUGUAU | 10.8 | 9.53 |  |  |
| AAUUAGGUCACAGGAUAUACUACUUCCAAUGCUGUAGAAGGGUGACACAUUCUUUGCUGACAUGAGGAUCACCCAUGUAACCAC |  |  | 231 | 41 |
| CUAUUGGCAGGAUAUGCUUUUUUAGACAUGAGGAUCACCCAUGUGAUGAAUAUUGGGUUUGCAGAAGGGCCUGAAU | 75.1 | 111 |  |  |
| AAUAACAGAGGAUAUACUAUUUUAUGUGUUUAUUGUUUUAAACAUGAGGAUCACCCAUGUAGAAGGCUGAGUAA | 42.2 | 59.8 |  |  |
| AACUCACAUGAGGAUCACCCAUGUGAGGAUAUGGUUUCGCUGGCCGUAGCCAGUGGAACCAGAAGGCGCAUGAU | 20.1 | 20 |  |  |
| UUGGUUGUCGUAGGAUAUGUAGGAUAUUCCUACAUGAGGAUCACCCAUGUUCGCAUGGAAGAAGGACAGAAGGACGAUGACCAU |  |  | 1290 | 23.7 |
| CCACGUCACAUCUACAUGAGGAUCACCCAUGUCAAAAGACAUGAGGAUAUGCAUCCUAAUUGGAUGCAGAAGGCAUGGACGUGG |  |  | 972 | 69.7 |
| UACAGACAUGAGGAUCACCCAUGUAAGGAUAUCGGUACUAAUGGUAUAAUCUACUUAGCGAGAAGGUACAGUGU | 33.9 | 30.5 |  |  |
| GAUCACUGAGGAUAUACGCAGAUACAAAGUAUCUGAUUGUGACAUGAGGAUCACCCAUGUAGAAGGCAGAGGUC | 37.2 | 124 |  |  |
| CAGCGCUGUCGAGAGGAUAUGCGGUGAUGGACAUGAGGAUCACCCAUGUUAGCGACAGCAUUACGGUAGAAGGCUUCACAGCUGC |  |  | 51.5 | 202 |
